From paper PMC3786212 (Structure (London, England : 1993), 2012)

T1: DCNL4^P (DCNL4 PONY domain) (Homo sapiens, UniProt Q92564)
T1 sequence (Q92564 101-287 limits assumed): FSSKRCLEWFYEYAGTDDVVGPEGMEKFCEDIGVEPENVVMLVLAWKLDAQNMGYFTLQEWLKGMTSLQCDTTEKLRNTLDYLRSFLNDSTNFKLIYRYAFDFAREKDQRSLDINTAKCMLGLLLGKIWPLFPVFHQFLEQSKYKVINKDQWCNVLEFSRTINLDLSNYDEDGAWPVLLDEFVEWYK

T2: DCNL5^P (DCNL5 PONY domain) (Homo sapiens, UniProt Q9BTE7)
T2 sequence (Q9BTE7 46-232 limits assumed): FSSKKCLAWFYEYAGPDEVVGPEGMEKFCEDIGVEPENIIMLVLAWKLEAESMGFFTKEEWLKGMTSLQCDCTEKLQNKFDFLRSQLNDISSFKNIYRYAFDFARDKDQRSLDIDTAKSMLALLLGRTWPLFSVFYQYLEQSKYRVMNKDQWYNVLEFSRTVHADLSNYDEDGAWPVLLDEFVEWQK

B1: UBE2F^NAc: N-terminally acetylated human UBE2F, NEDD8 E2, expressed in insect cells (protein)
chain: MLTLASKLKRDDGLKGSRTAATASDSTRRVSVRDKLLVKEVAELEANLPCTCKVHFPDPNKLHCFQLTVTPDEGYYQGGKFQFETEVPDAYNMVPPKVKCLTKIWHPNITETGEICLSLLREHSIDGTGWAPTRTLKDVVWGLNSLFTDLLNFDDPLNIEAAEHHLRDKEDFRNKVDDYIKRYAR
modifications: N-terminal methionine retained and N-terminally acetylated; left off: His tag, C-terminal, state not stated
B2: unacetylated UBE2F: UBE2F prepared in E. coli as SUMO fusion, unacetylated N-terminal Met (protein)
chain: MLTLASKLKRDDGLKGSRTAATASDSTRRVSVRDKLLVKEVAELEANLPCTCKVHFPDPNKLHCFQLTVTPDEGYYQGGKFQFETEVPDAYNMVPPKVKCLTKIWHPNITETGEICLSLLREHSIDGTGWAPTRTLKDVVWGLNSLFTDLLNFDDPLNIEAAEHHLRDKEDFRNKVDDYIKRYAR
modifications: left off: SUMO, N-terminal, cleaved

Key:
[1] = molecular target: UBE2F^NAc, N-terminally acetylated UBE2F (human) (UniProt Q969M7); assay: ITC
[2] = molecular target: T1, DCNL4^P (DCNL4 PONY domain); assay: ITC binding to DCNL4 PONY domain; settings: full-length UBE2F protein, pH 7.0, 16 °C
How it was run: (§1)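 Buffer-matched by NAP-5 desalting into 25 mM HEPES, 125 mM NaCl, 1 mM BME, pH 7.0. N-terminally acetylated UBE2F in cell at 100 µM final, 16 °C. PONY domain (1 mM) injected as 2.5 µl, 5 s injections at 3 min intervals. Heats and Kd from fits of integrated data. At least two independent runs; values from one run.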

[3] = molecular target: T2, DCNL5^P (DCNL5 PONY domain); assay: ITC binding to DCNL5 PONY domain; settings: full-length UBE2F protein, pH 7.0, 16 °C
How it was run: as §1

[4] = molecular target: DCNL1^P (DCNL1 PONY domain) (Homo sapiens, UniProt Q96GG9); assay: ITC binding to DCNL1 PONY domain; settings: full-length UBE2F protein, pH 7.0, 16 °C
Sequence of DCNL1^P (DCNL1 PONY domain) (Q96GG9 60-248 limits assumed): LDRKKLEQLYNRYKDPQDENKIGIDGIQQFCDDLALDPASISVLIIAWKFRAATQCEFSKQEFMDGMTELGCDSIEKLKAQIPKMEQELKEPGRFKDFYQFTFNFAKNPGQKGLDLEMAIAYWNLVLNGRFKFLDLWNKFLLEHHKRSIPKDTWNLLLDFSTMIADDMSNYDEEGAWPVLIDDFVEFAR
How it was run: as §1

[5] = molecular target: DCNL2^P (DCNL2 PONY domain) (Homo sapiens, UniProt Q6PH85); assay: ITC binding to DCNL2 PONY domain; settings: full-length UBE2F protein, pH 7.0, 16 °C
Sequence of DCNL2^P (DCNL2 PONY domain) (Q6PH85 60-248 limits assumed): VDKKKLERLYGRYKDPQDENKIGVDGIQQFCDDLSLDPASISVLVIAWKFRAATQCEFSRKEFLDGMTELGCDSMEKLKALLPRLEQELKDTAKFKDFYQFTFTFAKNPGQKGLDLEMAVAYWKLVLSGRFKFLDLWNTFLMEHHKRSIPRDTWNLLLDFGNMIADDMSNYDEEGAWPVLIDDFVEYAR
How it was run: as §1

| Molecule | fold decrease in binding against DCNL3^P [1] [fold] | Kd [2] | Kd [3] | further results |
| --- | --- | --- | --- | --- |
| DCNL2 PONY domain (DCNL2^P) (from UniProt Q6PH85 62-259) (domain or fragment) | 5 | – | – | – |
| DCNL3 PONY domain (DCNL3^P) (from UniProt Q8IWE4 86-304) (domain or fragment) | – | – | – | Kd [1]: 1000 nM |
| DCNL1 PONY domain (DCNL1^P) (from UniProt Q96GG9 62-259) (domain or fragment) | 5 | – | – | – |
| B1 | – | too high for us to measure | too high for us to measure | fold decrease in binding relative to DCNL3^P [4]: 5 fold; fold decrease in binding relative to DCNL3^P [5]: 5 fold |
| B2 | – | could not measure binding | could not measure binding | binding (ITC) [4]: could not measure binding; binding (ITC) [5]: could not measure binding |
